Test results: ChEMBL document CHEMBL4400581, “First Example of Catalytic Synthesis of Difurazanohexahydrohexaazapyrenes and in Vitro Study of Their Antitumor Activity” (2019)

How the values were obtained:
Format in all cases: functional
[1] = system: U-937; assay: Cytotoxicity against human U937 cells by MTT assay
Outline: (§1)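 Cytotoxicity was measured by MTT assay across a range of concentrations in human tumour lines, with etoposide as the reference drug. Results are expressed as CC50.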

[2] = system: K562; assay: Cytotoxicity against human K562 cells by MTT assay; outline: as §1
[3] = system: HeLa; assay: Cytotoxicity against human HeLa cells by MTT assay; outline: as §1
[4] = system: Jurkat; assay: Cytotoxicity against human Jurkat cells by MTT assay; outline: as §1

SMILES: C1CCC(N2CN3c4nonc4N4CN(C5CCCC5)CN5c6nonc6N(C2)C3C45)C1 (centres undefined)
- Activity [1]: Dose-dependent effect
- CC50 [1]: 0.57 µM
- Activity [2]: Dose-dependent effect
- CC50 [2]: 0.64 µM
- Activity [3]: Dose-dependent effect
- CC50 [3]: 0.98 µM
- Activity [4]: Dose-dependent effect
- CC50 [4]: 0.51 µM

SMILES: C1CCC(N2CN3c4nonc4N4CN(C5CCCCC5)CN5c6nonc6N(C2)C3C45)CC1 (centres undefined)
- Activity [1]: Dose-dependent effect
- CC50 [1]: 0.54 µM
- Activity [2]: Dose-dependent effect
- CC50 [2]: 0.59 µM
- Activity [3]: Dose-dependent effect
- CC50 [3]: 1.04 µM
- Activity [4]: Dose-dependent effect
- CC50 [4]: 0.53 µM

SMILES: C1CC1N1CN2c3nonc3N3CN(C4CC4)CN4c5nonc5N(C1)C2C34 (centres undefined)
- Activity [1]: Dose-dependent effect
- CC50 [1]: 0.25 µM
- Activity [2]: Dose-dependent effect
- CC50 [2]: 0.31 µM
- Activity [3]: Dose-dependent effect
- CC50 [3]: 0.42 µM
- Activity [4]: Dose-dependent effect
- CC50 [4]: 0.27 µM
